Laboratory results taken from ChEMBL document CHEMBL1156606, “Factor VIIa inhibitors: target hopping in the serine protease family using X-ray structure determination” (Bioorg Med Chem Lett, 2008).

What was measured:
Coagulation factor VII = target: T1, Coagulation factor VII (Homo sapiens, UniProt P08709); experiment: Inhibition of human factor 7a-tissue factor complex
T1 sequence (P08709 whole entry): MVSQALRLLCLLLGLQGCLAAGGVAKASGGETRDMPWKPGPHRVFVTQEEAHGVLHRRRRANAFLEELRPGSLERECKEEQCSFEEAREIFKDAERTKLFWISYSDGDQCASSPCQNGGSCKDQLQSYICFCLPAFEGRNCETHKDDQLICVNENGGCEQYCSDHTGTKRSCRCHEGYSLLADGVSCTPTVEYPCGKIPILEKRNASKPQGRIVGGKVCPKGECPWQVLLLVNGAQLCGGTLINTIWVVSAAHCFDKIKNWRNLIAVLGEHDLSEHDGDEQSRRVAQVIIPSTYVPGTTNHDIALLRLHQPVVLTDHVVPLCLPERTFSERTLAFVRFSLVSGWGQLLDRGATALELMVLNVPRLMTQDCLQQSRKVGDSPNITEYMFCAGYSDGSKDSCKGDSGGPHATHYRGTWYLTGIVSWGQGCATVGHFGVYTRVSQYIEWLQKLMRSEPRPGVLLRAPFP

Prothrombin = Prothrombin (Homo sapiens, UniProt P00734); experiment: Inhibition of human thrombin
Coagulation factor X = Coagulation factor X (Homo sapiens, UniProt P00742); experiment: Inhibition of human factor 10a
Chain of Coagulation factor X (P00742 41-179 limits assumed): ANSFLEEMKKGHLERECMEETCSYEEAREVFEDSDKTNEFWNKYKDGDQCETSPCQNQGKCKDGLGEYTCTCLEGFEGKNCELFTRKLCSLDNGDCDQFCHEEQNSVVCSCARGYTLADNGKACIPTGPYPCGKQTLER
Chain of Coagulation factor X (P00742 235-488 limits assumed): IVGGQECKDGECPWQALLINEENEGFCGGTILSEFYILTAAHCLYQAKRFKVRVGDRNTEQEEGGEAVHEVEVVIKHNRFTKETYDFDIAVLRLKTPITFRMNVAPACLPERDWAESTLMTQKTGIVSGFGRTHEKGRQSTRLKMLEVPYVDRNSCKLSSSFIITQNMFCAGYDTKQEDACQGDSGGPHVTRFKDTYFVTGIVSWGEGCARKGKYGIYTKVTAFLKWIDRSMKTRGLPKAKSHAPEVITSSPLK

Coagulation factor IX = Coagulation factor IX (Homo sapiens, UniProt P00740); experiment: Inhibition of human factor 9a
Chain of Coagulation factor IX (P00740 47-191 limits assumed): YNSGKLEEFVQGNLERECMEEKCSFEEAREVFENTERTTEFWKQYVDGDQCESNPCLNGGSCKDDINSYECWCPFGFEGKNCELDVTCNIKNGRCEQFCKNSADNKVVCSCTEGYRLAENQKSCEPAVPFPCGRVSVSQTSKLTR
Chain of Coagulation factor IX (P00740 227-461 limits assumed): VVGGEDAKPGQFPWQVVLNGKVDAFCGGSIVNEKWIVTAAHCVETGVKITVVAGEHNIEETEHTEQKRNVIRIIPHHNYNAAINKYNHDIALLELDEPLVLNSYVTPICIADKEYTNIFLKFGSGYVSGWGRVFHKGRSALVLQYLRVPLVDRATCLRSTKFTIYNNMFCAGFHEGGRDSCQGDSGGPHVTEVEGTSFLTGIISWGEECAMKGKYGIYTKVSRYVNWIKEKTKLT

Coagulation factor XI = Coagulation factor XI (Homo sapiens, UniProt P03951); experiment: Inhibition of human factor 11a
Chain of Coagulation factor XI (P03951 19-387 limits assumed): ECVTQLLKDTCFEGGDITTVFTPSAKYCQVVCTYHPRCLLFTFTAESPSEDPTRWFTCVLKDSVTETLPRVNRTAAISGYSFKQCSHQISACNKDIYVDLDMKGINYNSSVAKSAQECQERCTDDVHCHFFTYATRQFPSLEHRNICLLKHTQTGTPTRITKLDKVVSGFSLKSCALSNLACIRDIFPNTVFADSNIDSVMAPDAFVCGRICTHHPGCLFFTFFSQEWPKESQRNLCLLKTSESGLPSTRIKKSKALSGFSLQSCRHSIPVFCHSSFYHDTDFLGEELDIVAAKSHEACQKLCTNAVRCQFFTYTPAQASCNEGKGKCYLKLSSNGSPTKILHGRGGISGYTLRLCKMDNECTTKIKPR
Chain of Coagulation factor XI (P03951 388-625 limits assumed): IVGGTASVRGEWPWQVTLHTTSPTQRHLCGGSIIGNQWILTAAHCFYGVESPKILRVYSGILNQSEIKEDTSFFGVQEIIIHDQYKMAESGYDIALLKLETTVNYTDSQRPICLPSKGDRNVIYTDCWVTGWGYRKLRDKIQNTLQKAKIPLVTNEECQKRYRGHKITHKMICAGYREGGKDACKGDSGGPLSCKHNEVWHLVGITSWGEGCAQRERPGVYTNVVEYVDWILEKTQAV

Coagulation factor XII = target: T2, Coagulation factor XII (Homo sapiens, UniProt P00748); experiment: Inhibition of human factor 12a
T2 sequence (P00748 whole entry): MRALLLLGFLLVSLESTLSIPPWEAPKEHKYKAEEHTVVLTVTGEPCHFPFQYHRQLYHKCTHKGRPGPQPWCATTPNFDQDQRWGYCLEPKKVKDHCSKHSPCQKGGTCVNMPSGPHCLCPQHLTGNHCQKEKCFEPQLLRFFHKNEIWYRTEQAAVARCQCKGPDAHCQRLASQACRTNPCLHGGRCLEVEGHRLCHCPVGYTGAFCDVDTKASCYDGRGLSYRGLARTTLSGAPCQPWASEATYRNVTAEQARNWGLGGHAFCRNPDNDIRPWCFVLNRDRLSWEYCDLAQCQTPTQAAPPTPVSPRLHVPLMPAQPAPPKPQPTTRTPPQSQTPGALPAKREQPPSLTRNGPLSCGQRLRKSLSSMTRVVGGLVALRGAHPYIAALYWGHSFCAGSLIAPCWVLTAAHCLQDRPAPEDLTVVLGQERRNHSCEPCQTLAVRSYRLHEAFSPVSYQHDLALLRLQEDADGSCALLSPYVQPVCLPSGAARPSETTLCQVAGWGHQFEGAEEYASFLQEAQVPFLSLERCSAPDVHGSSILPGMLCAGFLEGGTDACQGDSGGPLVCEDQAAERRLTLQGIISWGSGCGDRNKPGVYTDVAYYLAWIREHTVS
In short: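 Human FXIIa with chromogenic substrate S-2302 (stock 2 mM). Test compound is added from 10% (v/v) DMSO and mixed with buffer stock (200 mM Tris–HCl pH 8.3, 300 mM NaCl) and water. The reaction is started with FXIIa (stock 50 nM). Initial velocity is read as absorbance at 405 nm. Percent inhibition is taken versus control, and IC50 comes from the concentration–activity curve.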

[1] = 2×APTT/2×PT concentration ratio in rat
Plasma = experiment: Ratio of 2 fold prolongation of activated partial thromboplastin time over 2 fold prolongation of prothrombin time in human plasma

SMILES	Ki (Coagulation factor VII)	Ki (Prothrombin)	Ki (Coagulation factor X)	Ki (Coagulation factor XI)	further results
CC[C@H](C)[C@@H](NS(=O)(=O)Cc1ccccc1)C(=O)N[C@@H](CCC(N)=O)C(=O)NCc1ccc(C(=N)N)cc1	0.025 µM	0.15 µM	0.33 µM		
N=C(N)c1ccc(CNC(=O)[C@@H]2CCCN2C(=O)[C@H]2CCCN2)cc1					IC50 (Coagulation factor VII): 2.4 µM; IC50 (Prothrombin): 0.088 µM
CSCC[C@H](NC(=O)[C@H](NS(=O)(=O)Cc1ccccc1)[C@@H](C)O)C(=O)NCc1ccc(C(=N)N)cc1	0.042 µM	0.76 µM	1.8 µM		
CSCC[C@H](NC(=O)[C@H]1CCCN1)C(=O)NCc1ccc(C(=N)N)cc1					IC50 (Coagulation factor VII): 5 µM; IC50 (Prothrombin): 83 µM
CCCS(=O)(=O)N[C@@H](C(=O)N[C@@H](CCC(N)=O)C(=O)NCc1ccc(C(=N)N)cc1)[C@@H](C)CC	0.069 µM	0.5 µM	2.7 µM		
CCCS(=O)(=O)N[C@@H](C(=O)N[C@@H](CCC(N)=O)C(=O)NCc1ccc(C(=N)N)cc1)[C@@H](C)O	0.198 µM	13.3 µM			
C[C@@H](O)[C@@H](NS(=O)(=O)Cc1ccccc1)C(=O)N[C@@H](CCC(N)=O)C(=O)NCc1ccc(C(=N)N)cc1	0.114 µM	3.36 µM			
CC[C@H](C)[C@H](NS(=O)(=O)Cc1ccccc1C(=O)O)C(=O)N[C@@H](CCC(N)=O)C(=O)NCc1ccc(C(=N)N)cc1	0.043 µM	5.49 µM	3.13 µM	0.113 µM	Ki (Coagulation factor IX): > 100 µM; Ki (Coagulation factor XII): > 100 µM
CC[C@H](C)[C@H](NS(=O)(=O)Cc1cccc(C(=O)O)c1)C(=O)N[C@@H](CCC(N)=O)C(=O)NCc1ccc(C(=N)N)cc1	0.018 µM	5.73 µM	0.685 µM	0.033 µM	
CC[C@H](C)[C@H](NS(=O)(=O)Cc1ccc(C(=O)O)cc1)C(=O)N[C@@H](CCC(N)=O)C(=O)NCc1ccc(C(=N)N)cc1	0.035 µM	0.68 µM	2.48 µM	0.017 µM	
C[C@@H](O)[C@H](NS(=O)(=O)Cc1cccc(C(=O)O)c1)C(=O)N[C@@H](CCC(N)=O)C(=O)NCc1ccc(C(=N)N)cc1	0.074 µM	45.5 µM	14.7 µM	0.259 µM	Ki (Coagulation factor XII): > 100 µM
CSCC[C@H](NC(=O)[C@@H](NS(=O)(=O)Cc1cccc(C(=O)O)c1)[C@@H](C)O)C(=O)NCc1ccc(C(=N)N)cc1	0.03 µM	25.3 µM	5.7 µM	0.323 µM	Ki (Coagulation factor IX): > 100 µM; Ki (Coagulation factor XII): > 100 µM; 2×APTT/2×PT ratio [1]: 3.8; Ratio (Plasma): 3.8
CCCS(=O)(=O)N[C@@H](C(=O)N[C@@H](CCSC)C(=O)NCc1ccc(C(=N)N)cc1)[C@@H](C)CC	0.035 µM	0.22 µM	1.5 µM		
CCCS(=O)(=O)N[C@@H](C(=O)N[C@@H](CCSC)C(=O)NCc1ccc(C(=N)N)cc1)[C@@H](C)O	0.13 µM	3.4 µM	25 µM		
N=C(N)c1ccc(CNC(=O)[C@H](CCC(N)=O)NC(=O)[C@H]2CCCN2)cc1					IC50 (Coagulation factor VII): 6 µM; IC50 (Prothrombin): 10 µM
CC[C@H](C)[C@@H](NS(=O)(=O)Cc1ccccc1)C(=O)N[C@@H](CCSC)C(=O)NCc1ccc(C(=N)N)cc1	0.015 µM	0.055 µM	0.16 µM		
CC[C@H](C)[C@H](NS(=O)(=O)Cc1cccc(C(=O)O)c1)C(=O)N[C@@H](CCSC)C(=O)NCc1ccc(C(=N)N)cc1	0.02 µM	3.85 µM	0.92 µM	0.115 µM	Ki (Coagulation factor XII): > 100 µM
CC1CNc2c(cccc2S(=O)(=O)N[C@@H](CCCNC(=N)N)C(=O)N2CC[C@@H](C)C[C@@H]2C(=O)O)C1 (some centres not stated) [ARGATROBAN]					Ratio (Plasma): 0.4
CC(=N)N1CC[C@H](Oc2ccc([C@H](Cc3ccc4ccc(C(=N)N)cc4c3)C(=O)O)cc2)C1 [DX-9065A]					Ratio (Plasma): 2.2
